Published values gathered from unrelated publications.
Protocols differ between the studies behind these lines.
Target: Cyclin-dependent kinase-like 5 (CDKL5, Homo sapiens, UniProt O76039)
One construct used (O76039 1-960): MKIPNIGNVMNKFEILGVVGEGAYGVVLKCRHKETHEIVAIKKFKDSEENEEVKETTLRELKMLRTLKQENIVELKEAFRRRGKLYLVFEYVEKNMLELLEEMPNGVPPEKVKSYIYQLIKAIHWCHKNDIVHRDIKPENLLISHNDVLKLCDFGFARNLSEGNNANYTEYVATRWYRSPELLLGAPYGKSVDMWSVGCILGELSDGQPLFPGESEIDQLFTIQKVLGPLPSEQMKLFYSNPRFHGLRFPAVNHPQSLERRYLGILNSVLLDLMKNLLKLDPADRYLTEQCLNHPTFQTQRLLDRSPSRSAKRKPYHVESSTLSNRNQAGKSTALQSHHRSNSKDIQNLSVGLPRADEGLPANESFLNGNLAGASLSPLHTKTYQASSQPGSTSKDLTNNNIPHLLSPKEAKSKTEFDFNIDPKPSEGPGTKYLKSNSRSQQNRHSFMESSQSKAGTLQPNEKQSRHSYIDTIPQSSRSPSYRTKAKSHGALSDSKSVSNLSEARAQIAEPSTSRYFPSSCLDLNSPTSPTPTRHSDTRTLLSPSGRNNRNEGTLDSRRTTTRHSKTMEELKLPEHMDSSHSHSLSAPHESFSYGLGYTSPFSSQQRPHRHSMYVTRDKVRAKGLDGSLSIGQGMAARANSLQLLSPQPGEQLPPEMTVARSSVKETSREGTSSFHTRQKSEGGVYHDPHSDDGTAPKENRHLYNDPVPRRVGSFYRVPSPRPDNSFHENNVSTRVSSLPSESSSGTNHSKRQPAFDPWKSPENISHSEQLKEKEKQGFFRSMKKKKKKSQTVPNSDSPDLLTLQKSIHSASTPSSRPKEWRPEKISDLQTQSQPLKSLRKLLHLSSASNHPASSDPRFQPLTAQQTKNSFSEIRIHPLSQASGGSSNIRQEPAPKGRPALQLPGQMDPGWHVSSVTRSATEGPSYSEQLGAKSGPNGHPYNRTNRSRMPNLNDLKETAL

SMILES	effect on	technique	tested at	remaining binding
CNCc1ccccc1-c1csc([C@@H](C)Nc2nc(C)nc3cc(OC)c(OC)cc23)c1	cell-free assay	competition with immobilised ligand	1 µM	94%
CN(C)c1nccc(-c2cnc3ncccn23)n1	binding		1 µM	88%
COc1cnc(Nc2cccc(S(N)(=O)=O)c2)nc1N1CCN(c2ccccc2)CC1	binding	competition with immobilised ligand	1 µM	72%
N[C@@H]1CCN(c2nccc(-c3cnn4ncccc34)n2)C1	binding		1 µM	100%
O=C(NCCCN1CCOCC1)c1ccc(Nc2nccc(-c3cc4ccccc4s3)n2)cc1	binding	competition with immobilised ligand	1 µM	40%
c1cncc(-c2cccc(Nc3nccc(NC4CCCCC4)n3)c2)c1	binding	competition with immobilised ligand	10 µM	38%
CN(CCCC(F)(F)F)c1nccc(-c2cnn3ncccc23)n1	binding		1 µM	100%
O=C(NCCCN1CCOCC1)c1ccc(Nc2ncc(Cl)c(-c3ccc(Cl)s3)n2)cc1	binding	competition with immobilised ligand	1 µM	26%
C[C@@H](c1cccc(C#N)c1)n1cc(Cl)cc(C(N)=O)c1=N	binding	competition with immobilised ligand	1 µM	89%
O=C(Nc1c[nH]nc1C(=O)NC1CCNCC1)c1cc(F)cc(F)c1	binding	competition with immobilised ligand	1 µM	0.2%
Cc1cnc(Nc2ccc(C(=O)N3CCC(N4CCCC4)CC3)cc2)nc1-c1cc2ccccc2s1	binding	competition with immobilised ligand	1 µM	69%
CN(c1nccc(-c2cnn3ncccc23)n1)C1CC1	binding		1 µM	100%
CC(C)CC(=O)N1CCc2nc(-c3ccc(Br)cc3)nc(N(C)Cc3ccccc3)c2C1	cell-free assay	competition with immobilised ligand	0.1 µM	100%
COc1ncc2cc3ccccc3nc2c1C#N	binding	competition with immobilised ligand	5 µM	90%
Cc1nccc(COC(=O)N2C[C@@H]3[C@@H](CNC(=O)c4ccc5[nH]nnc5c4)[C@@H]3C2)n1	cell-free assay	competition with immobilised ligand	1 µM	87%
C[C@@H](c1ccc(-n2cnc3c(N)ncnc32)cc1)N1CCc2nn(C)c(Cc3ccccc3)c2C1=O	binding	competition with immobilised ligand	0.1 µM	71%
CN(C)c1nccc(-c2cnn3ncccc23)n1	binding		1 µM	100%
CS(=O)(=O)N1CCCC(NC(=O)[C@H](CCC2CCCCC2)NC(=O)c2ccc(CNc3ncnc4c3nnn4-c3ccccc3)cc2)C1 (stereo partly drawn)	cell-free assay	competition with immobilised ligand	0.1 µM	100%
COc1cnc(Nc2cccc(S(N)(=O)=O)c2)nc1N1CCN(c2ccccc2)C(=O)C1	binding	competition with immobilised ligand	1 µM	100%
C[C@@H]1CCN(c2nccc(-c3cnn4ncccc34)n2)C1	binding		1 µM	86%
O=C(NS(=O)(=O)c1ccc(NCC2CCOCC2)c([N+](=O)[O-])c1)c1ccc(N2CCN(Cc3ccc(C(F)(F)F)cc3-c3ccc(Cl)cc3)CC2)cc1Oc1cnc2[nH]ccc2c1	cell-free assay	competition with immobilised ligand	1 µM	74%
